This note sets out measurements from ChEMBL document CHEMBL4020816.

Test [1] deals with T1, Cannabinoid receptor 1 (Homo sapiens, UniProt P21554). The test is described as follows: Antagonist activity at recombinant human CB1 receptor expressed in HEK293 cell membranes assessed as inhibition of CP55940-induced [35S]GTPgammaS binding preincubated for 1 hr followed by CP55940 addition and subsequent incubation with [35S]GTPgammaS measured after 30 mins by scintillation spectrometry. In kind it is functional. In a few lines:
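Antagonism was measured by [35S]GTPγS binding at 30 °C on membranes of HEK-293 cells stably expressing recombinant human CB1.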

Test [2] has as its target T1, Cannabinoid receptor 1. The test is described as follows: Displacement of [3H]CP55940 from recombinant human CB1 receptor expressed in beta-galactosidase expressing CHOK1 cell membranes assessed as kinetic rate index by measuring ratio of radioligand binding at 30 mins to 240 mins by scintillation spectrometry. In general terms: Loss of bound radioactivity is the signal in a displacement assay; it reports binding, not function.

For test [3], the target named is T1, Cannabinoid receptor 1. The test is described as follows: Displacement of [3H]CP55940 from recombinant human CB1 receptor expressed in beta-galactosidase expressing CHOK1 cell membranes after 60 mins by scintillation spectrometry.

Each structure is given as a SMILES string.

T1 sequence (P21554 whole entry): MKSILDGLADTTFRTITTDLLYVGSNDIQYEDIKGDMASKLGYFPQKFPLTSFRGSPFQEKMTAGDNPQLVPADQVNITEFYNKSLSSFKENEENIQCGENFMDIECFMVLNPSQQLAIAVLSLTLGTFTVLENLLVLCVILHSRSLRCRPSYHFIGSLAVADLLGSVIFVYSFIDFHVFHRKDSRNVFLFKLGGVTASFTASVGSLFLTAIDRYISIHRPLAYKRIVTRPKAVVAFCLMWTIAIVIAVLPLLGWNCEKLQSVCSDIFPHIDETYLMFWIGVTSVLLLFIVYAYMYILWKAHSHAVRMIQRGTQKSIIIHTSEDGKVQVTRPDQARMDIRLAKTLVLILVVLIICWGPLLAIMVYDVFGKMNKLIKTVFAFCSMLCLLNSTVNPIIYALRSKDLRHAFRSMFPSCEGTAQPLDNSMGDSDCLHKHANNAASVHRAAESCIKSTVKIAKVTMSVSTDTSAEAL

Regarding `Cc1c(C(=O)NN2CCCCC2)nc(-c2ccc(Cl)cc2Cl)n1-c1ccc(OS(=O)(=O)CCC(F)(F)F)cc1`, the IC50 at Cannabinoid receptor 1 [1] (read-out: IC50) was 1.1 nM. The Ratio on Cannabinoid receptor 1 [2] was 1.02. Also, the Ki on Cannabinoid receptor 1 [3] (read-out: Ki) turned out to be 0.11 nM.

For `Cc1ccc(NC(=O)c2nc(-c3ccc(Cl)cc3Cl)n(-c3ccc(OS(=O)(=O)CCC(F)(F)F)cc3)c2C)nc1`, on Cannabinoid receptor 1 [1] (read-out: IC50), the IC50 was determined as 1.7 nM. On Cannabinoid receptor 1 [2], the Ratio worked out at 0.92. Further, the Ki at Cannabinoid receptor 1 [3] (read-out: Ki) stood at 0.14 nM.

With `CCCS(=O)(=O)Oc1ccc(-n2c(-c3ccc(Cl)cc3Cl)nc(C(=O)NN3CCCCC3)c2C)cc1`, at Cannabinoid receptor 1 [1] (read-out: IC50), the IC50 was 1.8 nM. Moreover, the Ratio on Cannabinoid receptor 1 [2] came out at 0.59. The Ki on Cannabinoid receptor 1 [3] (read-out: Ki) is 0.28 nM.

In the case of `Cc1c(C(=O)N[C@H]2CCCC[C@H]2N)nc(-c2ccc(Cl)cc2Cl)n1-c1ccc(OS(=O)(=O)CCC(F)(F)F)cc1` (racemic), the IC50 on Cannabinoid receptor 1 [1] (read-out: IC50) worked out at 7.1 nM. Besides, the Ratio at Cannabinoid receptor 1 [2] was 0.79. Further, the Ki on Cannabinoid receptor 1 [3] (read-out: Ki) was found to be 0.52 nM.

For the molecule `Cc1c(C(=O)NN2CCCCC2)nc(-c2ccc(Cl)cc2Cl)n1-c1ccc(OS(=O)(=O)CCCC(F)(F)F)cc1`, the IC50 at Cannabinoid receptor 1 [1] (read-out: IC50) is 1.2 nM. The Ratio on Cannabinoid receptor 1 [2] stood at 0.93. The Ki on Cannabinoid receptor 1 [3] (read-out: Ki) came to 0.062 nM.

Consider `Cc1c(C(=O)Nc2ccc(C(F)(F)F)nc2)nc(-c2ccc(Cl)cc2Cl)n1-c1ccc(OS(=O)(=O)CCC(F)(F)F)cc1`, for which the IC50 at Cannabinoid receptor 1 [1] (read-out: IC50) was determined as 2.2 nM. Moreover, the Ratio at Cannabinoid receptor 1 [2] is 1.12. For the same molecule, the Ki at Cannabinoid receptor 1 [3] (read-out: Ki) is 0.31 nM.

Turning to `Cc1c(C(=O)NC2CCC(O)CC2)nc(-c2ccc(Cl)cc2Cl)n1-c1ccc(OS(=O)(=O)CCC(F)(F)F)cc1` (mixture of isomers), the IC50 at Cannabinoid receptor 1 [1] (read-out: IC50) was 3.8 nM. The Ratio at Cannabinoid receptor 1 [2] came to 0.88. Further, on Cannabinoid receptor 1 [3] (read-out: Ki), the Ki stood at 0.37 nM.

With `Cc1c(C(=O)N[C@H]2CCC[C@H](O)C2)nc(-c2ccc(Cl)cc2Cl)n1-c1ccc(OS(=O)(=O)CCC(F)(F)F)cc1` (racemic), the IC50 at Cannabinoid receptor 1 [1] (read-out: IC50) was 1.1 nM. In addition, the Ratio on Cannabinoid receptor 1 [2] stood at 0.89. Also, the Ki at Cannabinoid receptor 1 [3] (read-out: Ki) came out at 0.1 nM.

Turning to `Cc1c(C(=O)NN2CCCCC2)nc(-c2ccc(Cl)cc2Cl)n1-c1ccc(OS(=O)(=O)CCCF)cc1`, the IC50 on Cannabinoid receptor 1 [1] (read-out: IC50) was 3.1 nM. In addition, on Cannabinoid receptor 1 [2], the Ratio turned out to be 0.88. Also, the Ki on Cannabinoid receptor 1 [3] (read-out: Ki) stood at 0.32 nM.

`Cc1c(C(=O)N[C@@H]2CCCC[C@H]2O)nc(-c2ccc(Cl)cc2Cl)n1-c1ccc(OS(=O)(=O)CCC(F)(F)F)cc1`: the IC50 on Cannabinoid receptor 1 [1] (read-out: IC50) amounted to 1.7 nM. The Ratio on Cannabinoid receptor 1 [2] was determined as 0.74. On Cannabinoid receptor 1 [3] (read-out: Ki), the Ki worked out at 0.3 nM.

Consider `Cc1c(C(=O)NN2CCCC(O)C2)nc(-c2ccc(Cl)cc2Cl)n1-c1ccc(OS(=O)(=O)CCC(F)(F)F)cc1` (racemic), for which the IC50 at Cannabinoid receptor 1 [1] (read-out: IC50) was 2.7 nM. Moreover, on Cannabinoid receptor 1 [2], the Ratio stood at 0.71. In addition, on Cannabinoid receptor 1 [3] (read-out: Ki), the Ki worked out at 0.27 nM.

Turning to `CCCCS(=O)(=O)Oc1ccc(-n2c(-c3ccc(Cl)cc3Cl)nc(C(=O)NN3CCCCC3)c2C)cc1`, the IC50 at Cannabinoid receptor 1 [1] (read-out: IC50) was 1.3 nM. In addition, the Ratio at Cannabinoid receptor 1 [2] stood at 0.77. For the same molecule, at Cannabinoid receptor 1 [3] (read-out: Ki), the Ki amounted to 0.18 nM.

For `Cc1c(C(=O)NN2CCCCC2)nc(-c2ccc(Cl)cc2Cl)n1-c1ccc(OS(=O)(=O)CCC(C)C)cc1`, at Cannabinoid receptor 1 [1] (read-out: IC50), the IC50 worked out at 1.3 nM. For the same molecule, the Ratio on Cannabinoid receptor 1 [2] was 1.02. For the same molecule, the Ki at Cannabinoid receptor 1 [3] (read-out: Ki) was found to be 0.2 nM.

On to `Cc1c(C(=O)Nc2ccc(C(F)(F)F)cn2)nc(-c2ccc(Cl)cc2Cl)n1-c1ccc(OS(=O)(=O)CCC(F)(F)F)cc1`, for which the IC50 on Cannabinoid receptor 1 [1] (read-out: IC50) was 0.61 nM. Further, on Cannabinoid receptor 1 [2], the Ratio turned out to be 1.39. At Cannabinoid receptor 1 [3] (read-out: Ki), the Ki worked out at 0.19 nM.

In the case of `Cc1c(C(=O)NN2CCCCC2)nc(-c2ccc(Cl)cc2Cl)n1-c1ccc(OCCCF)cc1`, the IC50 on Cannabinoid receptor 1 [1] (read-out: IC50) came out at 6 nM. For the same molecule, the Ratio at Cannabinoid receptor 1 [2] is 1.09. Also, the figures for the Ki on Cannabinoid receptor 1 [3] (read-out: Ki) and on Cannabinoid receptor 1 [3] (read-out: pKi (converted)) were 0.34 nM and 0.1 nM, respectively.

Turning to `Cc1c(C(=O)N[C@@H]2CCCC[C@@H]2N(C)C)nc(-c2ccc(Cl)cc2Cl)n1-c1ccc(OS(=O)(=O)CCC(F)(F)F)cc1` (racemic), at Cannabinoid receptor 1 [2], the Ratio was 0.74.

As to `Cc1c(C(=O)NN2CCCCC2)nc(-c2ccc(Cl)cc2Cl)n1-c1ccc(OS(=O)(=O)CCC(C)(C)C)cc1`, at Cannabinoid receptor 1 [1] (read-out: IC50), the IC50 is 2.4 nM. For the same molecule, the Ratio at Cannabinoid receptor 1 [2] is 0.73. The Ki on Cannabinoid receptor 1 [3] (read-out: Ki) stood at 0.6 nM.

As for `Cc1c(C(=O)NN2CCCCC2)nc(-c2ccc(Cl)cc2Cl)n1-c1ccc(OCCC(F)(F)F)cc1`, at Cannabinoid receptor 1 [1] (read-out: IC50), the IC50 amounted to 5.6 nM. Besides, on Cannabinoid receptor 1 [2], the Ratio was 0.9. The Ki at Cannabinoid receptor 1 [3] (read-out: Ki) worked out at 1.26 nM.

For the molecule `Cc1c(C(=O)Nc2ccc(OC(F)(F)F)cc2)nc(-c2ccc(Cl)cc2Cl)n1-c1ccc(OS(=O)(=O)CCC(F)(F)F)cc1`, on Cannabinoid receptor 1 [1] (read-out: IC50), the IC50 stood at 0.66 nM. At Cannabinoid receptor 1 [2], the Ratio is 1.29. The results for the Ki on Cannabinoid receptor 1 [3] (read-out: Ki) and on Cannabinoid receptor 1 [3] (read-out: pKi (converted)) were 0.22 nM and 0.501 nM, respectively.

Regarding `Cc1c(C(=O)N[C@@H]2CCCC[C@@H]2O)nc(-c2ccc(Cl)cc2Cl)n1-c1ccc(OS(=O)(=O)CCC(F)(F)F)cc1`, the IC50 on Cannabinoid receptor 1 [1] (read-out: IC50) came out at 1.8 nM. Also, the Ratio at Cannabinoid receptor 1 [2] came out at 1.06. In addition, the results for the Ki at Cannabinoid receptor 1 [3] (read-out: Ki) and on Cannabinoid receptor 1 [3] (read-out: pKi (converted)) were 0.027 nM and 0.01 nM, respectively.

For the molecule `Cc1c(C(=O)Nc2ccc(F)nc2)nc(-c2ccc(Cl)cc2Cl)n1-c1ccc(OS(=O)(=O)CCC(F)(F)F)cc1`, the IC50 on Cannabinoid receptor 1 [1] (read-out: pIC50 (converted)) is 1.26 nM. Further, the Ratio at Cannabinoid receptor 1 [2] stood at 0.7. In addition, on Cannabinoid receptor 1 [3] (read-out: Ki), the Ki came out at 0.13 nM.

Turning to `Cc1c(C(=O)NN2CCCCC2)nc(-c2ccc(Cl)cc2Cl)n1-c1ccc(OCCCC(F)(F)F)cc1`, the IC50 on Cannabinoid receptor 1 [1] (read-out: IC50) was found to be 1.2 nM. Further, the Ratio on Cannabinoid receptor 1 [2] amounted to 0.8. Moreover, the Ki on Cannabinoid receptor 1 [3] (read-out: Ki) turned out to be 0.32 nM.
